ChEMBL document CHEMBL1275503, “Characterization of an ABCG-like transporter from the protozoan parasite Leishmania with a role in drug resistance and transbilayer lipid movement” (Antimicrob Agents Chemother, 2008)

What was measured:
Format in all cases: functional, organism-based
[1] = tested on: Leishmania infantum; assay: Antileishmanial activity against Leishmania infantum promastigotes overexpressing LiABCG6 assessed as cell viability after 72 hrs by MTT assay
Procedure, shortened: (§1)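 L. infantum promastigotes (strain MHOM/ES/1993/BCN-99) grown at 28°C in modified RPMI 1640 with 20% heat-inactivated fetal bovine serum. Drug sensitivity was measured by MTT-based assay. IC50 was taken as the drug concentration giving half-maximal inhibition of cellular growth rate.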

[2] = tested on: Leishmania infantum; assay: Antileishmanial activity against GFP-tagged at COOH terminus Leishmania infantum promastigotes overexpressing LiABCG6 assessed as cell viability after 72 hrs by MTT assay; procedure, shortened: as §1
[3] = tested on: Leishmania infantum; assay: Antileishmanial activity against GFP-tagged at NH2 terminus Leishmania infantum promastigotes overexpressing LiABCG6 assessed as cell viability after 72 hrs by MTT assay; procedure, shortened: as §1

Row | SMILES | IC50 [1] | IC50 [2] | IC50 [3]
1 | OC(c1cc(C(F)(F)F)nc2c(C(F)(F)F)cccc12)C1CCCCN1 (configuration not stated) [MEFLOQUINE] | 7 µM | – | –
2 | CCCCCCCCCCCCCCCCCCOP(=O)([O-])OC1CC[N+](C)(C)CC1 [PERIFOSINE] | 11 µM | 12.2 µM | 4.2 µM
3 | CC(=O)N1CCN(c2ccc(OCC3COC(Cn4ccnc4)(c4ccc(Cl)cc4Cl)O3)cc2)CC1 (configuration not stated) [KETOCONAZOLE] | 19.3 µM | – | –
4 | CCCCCCCCCCCCCCCCOP(=O)([O-])OCC[N+](C)(C)C [MILTEFOSINE] | 12.9 µM | 13.6 µM | 5.6 µM
5 | COc1cc(NC(C)CCCN)c2ncccc2c1 (configuration not stated) [PRIMAQUINE] | 54.9 µM | – | –
6 | CCCCCCCCCCCCCCCCCCOCC(COP(=O)([O-])OCC[N+](C)(C)C)OC (configuration not stated) [EDELFOSINE] | 11.3 µM | 12.9 µM | 4.8 µM
7 | CCN(CC)CCCC(C)Nc1ccnc2cc(Cl)ccc12 (configuration not stated) [CHLOROQUINE] | 24.1 µM | – | –
8 | CCN(CC)CCCCCCNc1cc(OC)cc2c(C)ccnc12 [SITAMAQUINE] | 14.3 µM | 15.2 µM | 7.8 µM
9 | CC[C@@]1(O)C(=O)OCc2c1cc1n(c2=O)Cc2cc3ccccc3nc2-1 [CAMPTOTHECIN] | 34.4 µM | – | –
